This is an account of results in paper PMC11070865 (Heliyon, 2024).

SMILES strings stand for the structures. Converted amounts (≈) assume the structure as drawn. Where two headings read alike, the source gives them in different places.

One data set concerns KATO-III cell line. The data set is described as follows: Cell viability by MTT assay, KATO-III. The format is cell-based. To be noted: for IC50: Homo sapiens, KATO III, read-out: IC50 on KATO-III.
Data set [1] relates to WI-38 normal lung fibroblast cell line. The data set can be described thus: Cell viability by MTT assay, WI-38. To be noted: Homo sapiens, read-out: IC50 on WI-38. In kind it is cell-based.
The subject of data set [2] is KATO-III cells. The data set is described as follows: Programmed cell death, annexin V/PI flow cytometry. The format is cell-based. To be noted: for Q2 late apoptotic cells (annexin V+ PI+): 72 h.
The test system of data set [3] is KATO-III cells. The data set is described as follows: Cell cycle arrest analysis, PI flow cytometry. The format is cell-based. The settings on record: MF 7.5, 15 and 30 μg/mL, from 24 h exposure onwards, P < 0.01. The method, boiled down: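 KATO-III cells at 5 × 10⁵ per well in 6-well plates were exposed to test compound (0, 7.5, 15 and 30 μg/mL final) or 1 % (v/v) DMSO for 24, 48 and 72 h (37 °C, 5 % CO₂). Cells were trypsinized and washed in cold PBS, then fixed in 70 % ethanol on ice for 30 min. They were treated with RNase A (100 μg/mL, 30 min, 37 °C) and stained with PI (50 μg/mL). Flow cytometry recorded 10,000 events per sample, in triplicate.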

Data set [4] concerns KATO-III cells. The data set can be described thus: Cell imaging. In kind it is cell-based. The method, boiled down:
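KATO-III cells at 5 × 10⁵ per well in 6-well plates were left for 16 h, then given test compound (7.5, 15 or 30 μg/mL), doxorubicin (1.14 μg/mL) or 1 % (v/v) DMSO for 24, 48 and 72 h. Culture was at 37 °C, 5 % CO₂, humidified. Morphology was viewed by light microscopy with camera imaging at 100× and 200×.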

Another data set concerns COX2. The data set is described as follows: RT-qPCR transcript expression, COX2. In kind it is cell-based. To be noted: KATO-III, MF 30 μg/mL or doxorubicin 1.14 μg/mL.
Another data set has as its system NFkB. The data set can be described thus: RT-qPCR transcript expression, NFkB. The format is cell-based. To be noted: KATO-III, MF 30 μg/mL or doxorubicin 1.14 μg/mL.
In the next data set the test system is CASP3. The data set is described as follows: RT-qPCR transcript expression, CASP3. The format is cell-based. To be noted: KATO-III, MF 30 μg/mL or doxorubicin 1.14 μg/mL.
The next data set has as its system CASP7. The data set is described as follows: RT-qPCR transcript expression, CASP7. To be noted: KATO-III, MF 30 μg/mL or doxorubicin 1.14 μg/mL. In kind it is cell-based.
The next data set deals with CTSB. The data set is described as follows: RT-qPCR transcript expression, CTSB. In kind it is cell-based. The settings on record: KATO-III, MF 30 μg/mL.
The test system of a further data set is BCL-2. The data set is described as follows: RT-qPCR transcript expression, BCL-2. In kind it is cell-based. To be noted: KATO-III, 48 h (doxorubicin: from 48 h onwards); MF 30 μg/mL or doxorubicin 1.14 μg/mL.
Data set [5] concerns LU-1 lung cancer cell line. To be noted: MF from Lisotrigona furua propolis; cited from earlier work.
For data set [6], the system named is MCF-7 breast cancer cell line. The settings on record: MF from Lisotrigona furua propolis; cited from earlier work.
For data set [7], the system named is Caco-2, KB, SK-MEL-28 and HN30 cancer cells. The settings on record: SK-MEL-28, HN30; cited from earlier work.
For data set [8], the system named is NCI-N87 gastric cancer cells. To be noted: at 200 μg/mL; cited from earlier work.
The subject of data set [9] is human gastric adenocarcinoma cell line (AGS cells). To be noted: read-out: IC50 against AGS cells; cited from earlier work.

As to `C/C(=C\CC[C@@H](C)[C@H]1CC[C@@]2(C)[C@@H]3CC[C@H]4C(C)(C)[C@@H](O)CC[C@@]45C[C@@]35CC[C@]12C)C(=O)O` [Compound 2, mangiferolic acid], the IC50 with KATO-III cell line (24 h) was 16 µg/mL (≈ 35.1 µM); in the data set with KATO-III cell line (48 h), 12 µg/mL (≈ 26.2 µM); in the data set on KATO-III cell line (72 h), 4.78 µg/mL (≈ 10.5 µM); in data set [1] (WI-38, 24 h), 22 µg/mL (≈ 48.3 µM); in [1] (WI-38, 48 h) it was 13.7 µg/mL (≈ 29.9 µM); in data set [1] (WI-38, 72 h), 11.6 µg/mL (≈ 25.4 µM). Further, in the data set on KATO-III cells [2] (MF 15 μg/mL, listed as MF), the “Q2 late apoptotic cells (annexin V+ PI+)” value is “slightly increased level of apoptotic cells”. For the same compound, in the data set with KATO-III cells [3], the cell cycle arrest entry was “induced detectable levels of cell cycle arrest at the sub-G1 phase and S phase population”. For the same compound, the “morphology of KATO-III cells” value with KATO-III cells [4] (15 μg/mL, 24 and 48 h) was “No significant change in the morphology”; in the data set with KATO-III cells [4] (30 μg/mL, 48 h, 100× magnification), “lower density of cells”. Also, the “COX2 transcript expression level vs control” value with COX2 (24 h) is on record as “upregulated”; in the data set with COX2 (48 h), “significant upregulation”; with COX2 (72 h) it was “increased in gene expression compared to control cells”. Moreover, the “NFkB transcript expression level vs control” value is given as “upregulated with significant increased” with NFkB (24 h), “significant upregulation” with NFkB (48 h) and “increased in gene expression compared to control cells” in the data set on NFkB (72 h). Moreover, the “CASP3 transcript expression level vs control” value in the data set with CASP3 (48 h) is “significant upregulation”; in the data set on CASP3 (72 h), “increased in gene expression compared to control cells”. For the same compound, the “CASP7 transcript expression level vs control” value in the data set with CASP7 (48 h) is given as “significant upregulation”; in the data set on CASP7 (72 h) it was “increased in gene expression compared to control cells”. Also, the “CTSB transcript expression level vs control” value with CTSB (48 h) is “significant upregulation”; in the data set with CTSB (72 h), “only a slight increase compared to control cells”. Further, the “BCL-2 transcript expression level vs control” value in the data set on BCL-2 is “remained the same as in control cells”. The “IC50 against LU-1” value in data set [5] is 13.33 µg/mL (≈ 29.2 µM). Further, the “IC50 against MCF-7” value in [6] is 62.85 µg/mL (≈ 138 µM).
`COc1cccc2c1C(=O)c1c(O)c3c(c(O)c1C2=O)C[C@@](O)(C(=O)CO)C[C@@H]3O[C@H]1C[C@H](N)[C@H](O)[C@H](C)O1` [Doxorubicin, doxorubicin, reference compound]: the 50% inhibitory concentration (IC50) in the data set with KATO-III cell line (24 h) was 1.55 µg/mL (≈ 2.85 µM); in the data set on KATO-III cell line (48 h), 1.43 µg/mL (≈ 2.63 µM); with KATO-III cell line (72 h), 0.56 µg/mL (≈ 1.03 µM); in [1] (WI-38, 24 h), 0.78 µg/mL (≈ 1.44 µM); in data set [1] (WI-38, 48 h), 0.09 µg/mL (≈ 0.166 µM); in data set [1] (WI-38, 72 h), 0.02 µg/mL (≈ 0.0368 µM). Besides, in the data set with KATO-III cell line (both cancer and normal cell lines), the “fold higher cytotoxicity than compounds 1 and 2” value is reported as > 5 fold. Moreover, the “Q1 early apoptotic cells (annexin V+ PI−)” value in the data set with KATO-III cells [2] (doxorubicin 1.14 μg/mL, 48 h) is “significantly enhanced level of early apoptosis”. For the same compound, the “Q2 late apoptotic cells (annexin V+ PI+)” value in the data set on KATO-III cells [2] (doxorubicin 1.14 μg/mL) is given as “significantly higher compared to the control (P < 0.01)”. Besides, the “morphology of KATO-III cells” value in the data set on KATO-III cells [4] (1.14 μg/mL, 72 h) was “clear loss of cell density”; with KATO-III cells [4] (1.14 μg/mL, after 48 h), “cell shrinkage and blebbing”. Further, the “COX2 transcript expression level vs control” value in the data set with COX2 (24 h) was “no significant difference”. Moreover, the “NFkB transcript expression level vs control” value in the data set with NFkB (24 h) was “no significant difference”. For the same compound, the “CASP3 transcript expression level vs control” value in the data set on CASP3 (48 h) and with CASP3 (72 h) was “significantly up-regulated” throughout. Besides, the “CASP7 transcript expression level vs control” value with CASP7 (24 h) was “slightly increase”; in the data set on CASP7 (48 h), “significantly up-regulated”; in the data set with CASP7 (72 h), “significantly up-regulated”. Further, in the data set with BCL-2, the “BCL-2 transcript expression level vs control” value is on record as “slightly decreased (but not significant)”.
On to `COc1c(O)cc2oc3cc(O)c(CC=C(C)C)c(O)c3c(=O)c2c1CC=C(C)C` [alpha-mangostin], for which the “migration of cancer cells” value in data set [7] was “inhibited the migration”.
In the case of `CC(C)=CCc1c(O)cc2oc3cc(O)c(O)c(CC=C(C)C)c3c(=O)c2c1O` [gamma-mangostin], the “migration of cancer cells” value in data set [7] is listed as “inhibited the migration”.
Consider `O=C1C[C@@H](c2ccccc2)Oc2cc(O)cc(O)c21` [pinocembrin], for which, in [8], the cytotoxic activity was 72.5%.
`O=c1c(O)c(-c2ccc(O)c(O)c2)oc2cc(O)cc(O)c12` [quercetin]: in data set [9], the IC50 is 160 µM.
